Results from different studies.
Each line is one published result; the experiments were not run side by side. In brackets after ≈: the same amount, converted by molar mass.

Structure (SMILES)	target or system	test	conditions	measurement	value
NCC(=O)Nc1ccccc1/N=c1\cc(-c2ccc3c(c2)OCCO3)oc2cc(F)ccc12	MCF7	cell growth or viability, CCK-8	1 µM	inhibition	-2.78%
C#CCON=C1C=CC(=C(C#N)c2ccccc2)C=C1	Candidozyma auris	microbial killing, broth dilution	48 h	MFC	64 µg/mL (≈ 246 µM)
CCOC(=O)C1=C(CCl)NC(=O)NC1c1ccc(OC)cc1 (stereo not drawn)		DPPH scavenging		IC50	150 µM
Oc1cc2c(cc1O)C(Cc1ccccc1)NCC2 (stereo not drawn)		DPPH scavenging, absorbance	30 min, dark	IC50	19.7 µM
N#CC(=C1C=CC(=NOC(=O)OCc2ccccc2)C=C1)c1ccccc1	Candidozyma auris	microbial killing, broth dilution	48 h	MFC	128 µg/mL (≈ 359 µM)
CC(C)=CC1NCCc2cc(O)c(O)cc21 (stereo not drawn)		DPPH scavenging, absorbance	30 min, dark	IC50	54.2 µM
C#CCOC(=O)ON=C1C=CC(=C(C#N)c2ccccc2)C=C1	Candidozyma auris	microbial growth, broth dilution	48 h	MIC	16 µg/mL (≈ 52.6 µM)
CCCCCCCCCC1NCCc2cc(O)c(O)cc21 (stereo not drawn)		DPPH scavenging, absorbance	30 min, dark	IC50	62 µM
CCOC(=O)C1=C(CSC2=NCCS2)NC(=O)NC1c1cccc(F)c1 (stereo not drawn)		DPPH scavenging		IC50	201 µM
NCCCC(=O)Nc1ccccc1/N=c1\cc(-c2ccc3c(c2)OCO3)oc2ccccc12	MCF7	cell growth or viability, CCK-8	1 µM	inhibition	10.2%
C=CC(=O)ON=C1C=CC(=C(C#N)c2ccccc2)C=C1	Candidozyma auris	microbial killing, broth dilution	48 h	MFC	16 µg/mL (≈ 57.9 µM)
Oc1cc2c(cc1O)C(CCc1ccccc1)NCC2 (stereo not drawn)		DPPH scavenging, absorbance	30 min, dark	IC50	18 µM
CCOC(=O)C1=C(CCl)NC(=O)NC1c1ccc(C)cc1 (stereo not drawn)		DPPH scavenging		IC50	235 µM
CS(=O)(=O)NCCC(=O)Nc1ccccc1/N=c1\cc(-c2ccc3nc(N)oc3c2)oc2ccccc12	MCF7	cell growth or viability, CCK-8	1 µM	inhibition	2%
CCOC(=O)C1=C(CCl)NC(=O)NC1c1cccc(C)c1 (stereo not drawn)		DPPH scavenging		IC50	70.7 µM
CCCCCCCCCCCCCCCCCC1NCCc2cc(O)c(O)cc21 (stereo not drawn)		DPPH scavenging, absorbance	30 min, dark	IC50	34.8 µM
CCON=C1C=CC(=C(C#N)c2ccccc2)C=C1	Candidozyma auris	microbial growth, broth dilution	48 h	MIC	256 µg/mL (≈ 1020 µM)
O=C1O[C@H]([C@@H](O)CO)C(O)=C1O		DPPH scavenging		IC50	88.4 µM
CC(=O)ON=C1C=CC(=C(C#N)c2ccccc2)C=C1	Candidozyma auris	microbial growth, broth dilution	48 h	MIC	16 µg/mL (≈ 60.5 µM)
CCOC(=O)C1=C(CSC2=NCCS2)NC(=O)NC1c1cccc(C)c1 (stereo not drawn)		DPPH scavenging		IC50	224 µM
COCCC(=O)Nc1ccccc1/N=c1\cc(-c2ccc3c(c2)OCO3)oc2ccccc12	MCF7	cell growth or viability, CCK-8	1 µM	inhibition	9.24%
O=C(C[C@@H](C(F)F)n1ccc(F)n1)N1CCC(O)(Cn2cnc3c(cnn3-c3ccc(F)cc3)c2=O)CC1	CAPAN-1	cell growth or viability, SRB	2.222 µM, 5 days	viability	19.8%
C[C@H](N)C(=O)Nc1ccccc1/N=c1\cc(-c2ccc3c(c2)OCCO3)oc2c(N)cccc12	MCF7	cell growth or viability, CCK-8	1 µM	inhibition	7.27%
CCOC(=O)C1=C(CSC2=NCCS2)NC(=O)NC1c1ccc(C(C)C)cc1 (stereo not drawn)		DPPH scavenging		IC50	190 µM
